Source: ChEMBL document CHEMBL4145684 (J Med Chem, 2018)
Active and inactive are the calls of the source. No cut-off for these calls is given here.

Experiments:
[1] = AUC in mouse at 10 mg/kg, po; format: ADME, organism-based; details: in vivo
Summary of the method: (§1)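 Mouse or rat PK: single intravenous dose 3 mg/kg or oral dose 10 mg/kg, vehicle PEG400/PVP/Tween 80/0.5% CMC in water (9:0.5:0.5:90).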

Estrogen receptor [2] = target: T1, Estrogen receptor (Homo sapiens, UniProt P03372); assay: Induction of ERalpha degradation in human MCF7 cells in phenol red free RPMI medium containing 5% charcoal dextran-treated FBS incubated for 4 hrs by SP1 and anti-ER rabbit monocolnal antibody based in-cell Western assay
T1 sequence (P03372 whole entry): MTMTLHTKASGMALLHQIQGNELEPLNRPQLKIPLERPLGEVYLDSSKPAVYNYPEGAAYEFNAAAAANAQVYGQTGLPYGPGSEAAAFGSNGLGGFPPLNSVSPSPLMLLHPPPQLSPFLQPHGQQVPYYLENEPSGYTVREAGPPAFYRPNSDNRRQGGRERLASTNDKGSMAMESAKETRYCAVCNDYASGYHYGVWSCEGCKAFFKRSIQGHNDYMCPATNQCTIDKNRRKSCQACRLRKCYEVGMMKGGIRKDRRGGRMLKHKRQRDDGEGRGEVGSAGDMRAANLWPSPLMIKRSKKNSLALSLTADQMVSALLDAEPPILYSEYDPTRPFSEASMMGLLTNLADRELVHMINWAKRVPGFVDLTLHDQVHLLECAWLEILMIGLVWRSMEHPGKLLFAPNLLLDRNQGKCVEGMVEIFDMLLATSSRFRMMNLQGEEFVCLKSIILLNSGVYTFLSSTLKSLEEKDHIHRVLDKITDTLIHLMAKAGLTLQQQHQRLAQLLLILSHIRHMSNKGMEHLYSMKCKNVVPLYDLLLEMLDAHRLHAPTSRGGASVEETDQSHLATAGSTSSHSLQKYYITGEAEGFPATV

MCF7 [3] = assay: Antiproliferative activity against human MCF7 cells assessed as reduction in cell proliferation in RPMI containing 10% FBS incubated for 5 days by Cell-titer-Glo assay; format: functional, cell-based; details: MCF7, 120 h
Summary of the method: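 MCF-7 cells, 640/well in RPMI with 10% FBS and 20 mM HEPES, adhered overnight; 10-point 1:5 dilution series (10–0.000005 µM final) for 5 days. CellTiter-Glo luminescence, cell-free medium background subtracted, percent viability vs untreated cells; n ≥ 3.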

Rattus norvegicus [4] = assay: Reduction in uterine wet weight in ethynyl estradiol-stimulated CD-IGS rat at 1 mg/kg, po dosed daily for 3 days by gavage followed 15 mins later by 0.1 mg/kg, po ethynyl estradiol and measured 24 hrs after last dose by immature rat uterine wet weight assay; format: functional
Summary of the method: (§2)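 Female immature CD-IGS rats, 21 days old on arrival; oral gavage of vehicle or compound daily for 3 days, ethynyl estradiol 0.1 mg/kg orally 15 min after each dose. Day 4, 24 h post-dose, plasma taken, then uterus removed and weighed. Reduction = 100 x (VehicleEE – Cpd)/(VehicleEE – Vehicle).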

Rattus norvegicus [5] = assay: Reduction in uterine wet weight in ethynyl estradiol-stimulated CD-IGS rat at 10 mg/kg, po dosed daily for 3 days by gavage followed 15 mins later by 0.1 mg/kg, po ethynyl estradiol and measured 24 hrs after last dose by immature rat uterine wet weight assay; format: functional; summary of the method: as §2
Rattus norvegicus [6] = assay: In-vivo agonist activity at ERalpha in CD-IGS rat assessed as increase in uterine wet weight at 10 mg/kg, po dosed daily for 3 days by gavage and measured 24 hrs after last dose by immature rat uterine wet weight assay; format: functional, organism-based
Summary of the method: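 Immature CD-IGS rats given compound orally for 3 days without ethynyl estradiol (agonist mode); on day 4, 24 h after dosing, uterus removed and weighed; wet weight normalized to total body weight.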

[7] = Clearance in Sprague-Dawley rat at 1 mg/kg, iv; format: ADME, organism-based; details: in vivo
[8] = Oral bioavailability in Sprague-Dawley rat at 2 mg/kg; format: ADME, organism-based; details: in vivo
Estrogen receptor [9] = target: T1, Estrogen receptor; assay: Binding affinity to ERalpha (unknown origin)
[10] = Clearance in mouse at 3 mg/kg, iv; format: ADME, organism-based; details: in vivo; summary of the method: as §1
[11] = Volume of distribution at steady state in mouse at 3 mg/kg, iv; format: ADME, organism-based; details: in vivo, read-out: Vdss; summary of the method: as §1
[12] = Half life in mouse at 3 mg/kg, iv; format: ADME, organism-based; details: in vivo; summary of the method: as §1
[13] = Cmax in mouse at 10 mg/kg, po; format: ADME, organism-based; set-up: dose 10 mg/kg, route oral; details: in vivo; summary of the method: as §1
[14] = AUC (0 to infinity) in mouse at 10 mg/kg, po; format: ADME, organism-based; set-up: dose 10 mg/kg, route oral, time infinity; details: in vivo
[15] = Oral bioavailability in mouse at 10 mg/kg; format: ADME, organism-based; details: in vivo; summary of the method: as §1
[16] = Clearance in rat at 3 mg/kg, iv; format: ADME, organism-based; details: in vivo; summary of the method: as §1
[17] = Volume of distribution at steady state in rat at 3 mg/kg, iv; format: ADME, organism-based; details: in vivo, read-out: Vdss; summary of the method: as §1
[18] = Half life in rat at 3 mg/kg, iv; format: ADME, organism-based; details: in vivo; summary of the method: as §1
[19] = Cmax in rat at 10 mg/kg, po; format: ADME, organism-based; set-up: dose 10 mg/kg, route oral; details: in vivo; summary of the method: as §1
[20] = AUC (0 to infinity) in rat at 10 mg/kg, po; format: ADME, organism-based; set-up: dose 10 mg/kg, route oral, time infinity; details: in vivo
[21] = Oral bioavailability in rat at 10 mg/kg; format: ADME, organism-based; details: in vivo; summary of the method: as §1
MCF7 [22] = assay: Antitumor activity against human MCF7 cells xenografted in nu/nu mouse model of tamoxifen-sensitive breast cancer xenograft implanted with 17beta-estradiol time release pellets assessed as reduction tumor volume at 6 mg/kg, po qd for 4 weeks; format: functional, organism-based
MCF7 [23] = assay: Antitumor activity against human MCF7 cells xenografted in nu/nu mouse model of tamoxifen-resistant breast cancer xenograft implanted with 17beta-estradiol time release pellets assessed as reduction tumor volume at 60 mg/kg, po qd for 4 weeks; format: functional, organism-based
Summary of the method: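 Female nu/nu mice with 0.72 mg 60-day 17β-estradiol pellets bearing MCF-7 tumors, pretreated with oral tamoxifen citrate; at ~150-250 mm3 (mean 200 mm3) randomized, tamoxifen stopped, then dosed daily for 4 weeks; tumor volume (length x width2/2) and body weight twice weekly.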

[24] = AUC in human MCF7 cells xenografted nu/nu mouse implanted with 17beta-estradiol time release pellets dosed orally once daily for 4 weeks; format: ADME, organism-based; details: in vivo, po

Compound | IC50 (Estrogen receptor [2]) | IC50 (MCF7 [3]) | other results
CC1=C(c2ccc(O)cc2)C(c2ccc(OC[C@H](C)N3CC[C@@H](C)C3)cc2)Oc2cc(O)ccc21 (some centres not stated) | 0.3 nM | 0.2 nM | AUC [1]: 0.12 µg·h/mL
CC1=C(c2cccc(O)c2)C(c2ccc(OC[C@@H](C)N3CC[C@H](C)C3)cc2)Oc2ccc(O)cc21 (some centres not stated) | 0.2 nM | 0.2 nM | –
CC1=C(c2ccc(C#N)cc2)C(c2ccc(OC[C@H](C)N3CC[C@@H](C)C3)cc2)Oc2ccc(O)cc21 (some centres not stated) | – | 10 nM | AUC [1]: 2 µg·h/mL; IC50 (Estrogen receptor [2]; mcf7): 1.5 nM
CC1=C(c2cccc(C#N)c2)C(c2ccc(OC[C@H](C)N3CC[C@@H](C)C3)cc2)Oc2ccc(O)cc21 (some centres not stated) | 0.7 nM | 2.6 nM | –
CC1=C(c2cccc(O)c2)C(c2ccc(OC[C@H](C)N3CC[C@H](C)C3)cc2)Oc2ccc(O)cc21 (some centres not stated) | 0.2 nM | 0.2 nM | –
CC1=C(c2ccc(O)cc2)C(c2ccc(OC[C@H](C)N3CC[C@@H](C)C3)cc2)Oc2ccc(O)cc21 (some centres not stated) | 0.1 nM | 0.1 nM | AUC [1]: 0.46 µg·h/mL; inhibition (INH) (Rattus norvegicus [4]): 113%
CC1=C(c2cccc(O)c2)C(c2ccc(OC[C@H](C)N3CCCCC3)cc2)Oc2ccc(O)cc21 (some centres not stated) | 0.2 nM | 0.1 nM | –
CC1=C(c2cccc(O)c2)C(c2ccc(OC[C@@H](C)N3CCCC3)cc2)Oc2ccc(O)cc21 (some centres not stated) | 0.3 nM | 0.2 nM | inhibition (INH) (Rattus norvegicus [5]): 84%; Activity (Rattus norvegicus [6]): Active
CC1=C(c2cccc(O)c2)C(c2ccc(OCCN3CCCC3)cc2)Oc2ccc(O)cc21 (configuration not stated) | 0.4 nM | 0.3 nM | –
Oc1ccc([C@H]2Sc3cc(O)ccc3O[C@H]2c2ccc(OCCN3CCCCC3)cc2)cc1 | – | – | clearance [7]: 0.3 L/h/kg; bioavailability [8]: 31%
CC1=C(c2cccc(F)c2)C(c2ccc(OC[C@H](C)N3CC[C@@H](C)C3)cc2)Oc2ccc(O)cc21 (some centres not stated) | 0.5 nM | 1 nM | AUC [1]: 0.35 µg·h/mL
CC1=C(c2cccc(O)c2)C(c2ccc(OCCN3CC(C)C3)cc2)Oc2ccc(O)cc21 (configuration not stated) | – | – | IC50 (Estrogen receptor [2]; mcf7): 0.3 nM
CC1=C(c2cccc(O)c2)C(c2ccc(OCCN3CC[C@H](C)C3)cc2)Oc2ccc(O)cc21 (some centres not stated) | 0.2 nM | 0.3 nM | –
CC1=C(c2ccc(O)cc2)[C@H](c2ccc(OCCN3CCCCC3)cc2)Oc2cc(O)ccc21 [ACOLBIFENE] | – | – | AUC [1]: 0.09 µg·h/mL
CC1=C(c2cccc(O)c2)C(c2ccc(OCCN3CCC3)cc2)Oc2ccc(O)cc21 (configuration not stated) | 0.3 nM | 0.2 nM | –
CC1=C(c2cccc(O)c2)C(c2ccc(OCCN3CCCCC3)cc2)Oc2ccc(O)cc21 (configuration not stated) | 0.2 nM | 0.2 nM | –

Compound | IC50 (Estrogen receptor [2]) | IC50 (MCF7 [3]) | other results
CC1=C(c2cccc(O)c2)C(c2ccc(OCCN3CCC(C)CC3)cc2)Oc2ccc(O)cc21 (configuration not stated) | 0.2 nM | 0.2 nM | –
CC1=C(c2cccc(O)c2)C(c2ccc(OC[C@H](C)N3CC[C@@H](C)C3)cc2)Oc2cc(O)ccc21 (some centres not stated) | 0.2 nM | 0.3 nM | AUC [1]: 0.05 µg·h/mL
CC1=C(c2ccc(S(C)(=O)=O)cc2)C(c2ccc(OC[C@H](C)N3CC[C@@H](C)C3)cc2)Oc2ccc(O)cc21 (some centres not stated) | 5.7 nM | 27 nM | –
CC1=C(c2cccc(O)c2)C(c2ccc(OCCN3CC[C@@H](C)C3)cc2)Oc2ccc(O)cc21 (some centres not stated) | 0.4 nM | 0.2 nM | –
CC1=C(c2cccc(O)c2)[C@@H](c2ccc(OC[C@H](C)N3CC[C@@H](C)C3)cc2)Oc2ccc(O)cc21 | 9.7 nM | 59 nM | IC50 (Estrogen receptor [9]): 136 nM
CC1=C(c2cccc(O)c2)C(c2ccc(OC[C@@H](C)N3CC[C@@H](C)C3)cc2)Oc2ccc(O)cc21 (some centres not stated) | 0.3 nM | 0.2 nM | –
CC1=C(c2cccc(O)c2)[C@H](c2ccc(OC[C@H](C)N3CC[C@@H](C)C3)cc2)Oc2ccc(O)cc21 | 0.1 nM | 0.1 nM | IC50 (Estrogen receptor [9]): 2.8 nM
CC1=C(c2ccc(F)cc2)C(c2ccc(OC[C@H](C)N3CC[C@@H](C)C3)cc2)Oc2ccc(O)cc21 (some centres not stated) | – | – | AUC [1]: 2 µg·h/mL; IC50 (Estrogen receptor [2]; mcf7): 0.4 nM; inhibition (INH) (Rattus norvegicus [4]): 111%; clearance [10]: 1.8 L/h/kg; Vd [11]: 11 L/kg; half-life [12]: 5.2 h; Cmax [13]: 0.17 µg/mL; AUC(0-inf) [14]: 2 µg·h/mL; bioavailability [15]: 35%; clearance [16]: 1.26 L/h/kg; Vd [17]: 12 L/kg; half-life [18]: 7.4 h; Cmax [19]: 0.28 µg/mL; AUC(0-inf) [20]: 4.5 µg·h/mL; bioavailability [21]: 54%; Activity (MCF7 [22]): Active; Activity (MCF7 [23]): inactive; AUC at 672 h [24]: 36 µg·h/mL
CC1=C(c2cccc(O)c2)C(c2ccc(OC[C@H](C)N3CCC3)cc2)Oc2ccc(O)cc21 (some centres not stated) | 0.9 nM | 0.1 nM | –
CC1=C(c2cccc(O)c2)C(c2ccc(OC[C@H](C)N3CCCCCC3)cc2)Oc2ccc(O)cc21 (some centres not stated) | 0.2 nM | 0.2 nM | –
CC1=C(c2cccc(O)c2)C(c2ccc(OCCN3CCCCCC3)cc2)Oc2ccc(O)cc21 (configuration not stated) | 0.2 nM | 0.2 nM | –
CC1=C(c2ccccc2)C(c2ccc(OC[C@H](C)N3CC[C@@H](C)C3)cc2)Oc2ccc(O)cc21 (some centres not stated) | 0.4 nM | 0.4 nM | AUC [1]: 1 µg·h/mL
CC1=C(c2cccc(O)c2)C(c2ccc(OC[C@H](C)N3CCCC3)cc2)Oc2ccc(O)cc21 (some centres not stated) | 0.4 nM | 0.2 nM | –
Oc1ccc([C@H]2Sc3ccc(O)cc3O[C@H]2c2ccc(OCCN3CCCCC3)cc2)cc1 | – | – | clearance [7]: 9.24 L/h/kg; bioavailability [8]: 0%
CC1=C(c2cccc(S(C)(=O)=O)c2)C(c2ccc(OC[C@H](C)N3CC[C@@H](C)C3)cc2)Oc2ccc(O)cc21 (some centres not stated) | 1.4 nM | 4.3 nM | –
